We go through 31 molecules from ChEMBL document CHEMBL4152381, “Discovery of Benzoazepinequinoline (BAQ) Derivatives as Novel, Potent, Orally Bioavailable Respiratory Syncytial Virus Fusion Inhibitors” (J Med Chem, 2018).

Data set [1] can be described thus: Therapeutic index, ratio of CC50 for human Hep2 cells to EC50 for inhibition of RSV long fusion protein assessed as protection against virus induced cytopathic effect in infected human Hep2 cells. Format: toxicity, cell-based. The conditions noted are these: HEp-2 cells, read-out: Ratio CC50/EC50. In outline:
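Index computed as CC50/EC50. CC50 came from uninfected HEp-2 cells and EC50 from 50% reduction of RSV Long CPE in HEp-2 cells (MOI 0.02). Both assays ran 5 days with serially diluted compound and a CCK-8 viability read-out.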

A short description of data set [2]: Cytotoxicity against human Hep2 cells assessed as decrease in cell viability after 5 days by CCK8 assay. The data set is classed as cell-based. The conditions noted are these: HEp-2 cells. In outline:
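Uninfected HEp-2 cells, seeded at 6000 per well, were cultured 5 days with serially diluted compound alongside the CPE assay. Viability was read by CCK-8, and CC50 was the concentration cytotoxic to 50% of cells.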
In general terms: Formazan colour is commonly taken as a measure of viable cells.

A short description of data set [3]: Intrinsic clearance in rat liver microsomes. The data set is classed as ADME, microsome. The conditions noted are these: read-out: CLH. The gist of the method: (§1)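 Intrinsic clearance was measured in human, rat or mouse liver microsomes and reported as scaled clearance.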
A general note: Liver microsomes are vesicles of endoplasmic reticulum, rich in cytochrome P450 enzymes.

Data set [4] can be described thus: Intrinsic clearance in human liver microsomes. Format: ADME, microsome. As to conditions: read-out: CLH. In outline: as §1
Data set [5] in a line: Intrinsic clearance in mouse liver microsomes. The data set is classed as ADME, microsome. As to conditions: read-out: CLH. In outline: as §1
Data set [6] is described as follows: Drug metabolism in mouse liver microsomes assessed as oxidation. The data set is classed as ADME, microsome.
The nature of data set [7]: Oral bioavailability in Wistar-Han rat at 10 mg/kg after 15 mins to 24 hrs by LC/MS/MS analysis. Format: ADME, organism-based. The conditions noted are these: in vivo. In outline:
(§2)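 Single-dose PK in male Wistar rats at 2 mg/kg iv and 10 mg/kg po. Plasma clearance, Vss, iv half-life, AUC and oral bioavailability were derived.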

Data set [8] can be described thus: Clearance in Wistar-Han rat at 2 mg/kg, iv after 15 mins to 24 hrs by LC/MS/MS analysis. Format: ADME, organism-based. The conditions noted are these: in vivo. The gist of the method: as §2
Data set [9] is described as follows: AUC (0 to infinity) in Wistar-Han rat at 2 mg/kg, iv after 15 mins to 24 hrs by LC/MS/MS analysis. Format: ADME, organism-based. Details: dose 2 mg/kg, route intravenous, time infinity. As to conditions: in vivo.
Data set [10] is described as follows: Drug metabolism in rat liver microsomes assessed as oxidation. The data set is classed as ADME, microsome.
Data set [11] is described as follows: Volume of distribution at steady state in Wistar-Han rat at 2 mg/kg, iv after 15 mins to 24 hrs by LC/MS/MS analysis. Format: ADME, organism-based. As to conditions: in vivo, read-out: Vdss. In outline: as §2
Data set [12] can be described thus: Solubility of the compound by LYSA. The data set is classed as physicochemical. The gist of the method: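 Solubility measured by lyophilization solubility assay (LYSA), reported in μg/mL.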
Data set [13] can be described thus: AUC (0 to infinity) in Wistar-Han rat at 10 mg/kg, po after 15 mins to 24 hrs by LC/MS/MS analysis. The data set is classed as ADME, organism-based. Details: dose 10 mg/kg, time infinity, route oral. As to conditions: in vivo.
The nature of data set [14]: Half life in Wistar-Han rat at 2 mg/kg, iv by LC/MS/MS analysis. The data set is classed as ADME, organism-based. As to conditions: in vivo. In outline: as §2
The nature of data set [15]: Drug metabolism in rat liver microsomes assessed as dealkylation. Format: ADME, microsome.
The nature of data set [16]: Drug metabolism in mouse liver microsomes assessed as dealkylation. Format: ADME, microsome.
Data set [17] in a line: Effective permeability of the compound by PAMPA. The data set is classed as ADME. The conditions noted are these: read-out: Peff. In outline: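 Parallel artificial membrane permeability assay, with permeability reported in 10−6 cm/s.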
On the technique in general: In PAMPA a lipid-coated filter parts donor from acceptor wells.

The nature of data set [18]: Fraction unbound in mouse plasma. The data set is classed as ADME, cell-free.
Data set [19] in a line: Fraction unbound in human plasma. The data set is classed as ADME, cell-free.

Structures are written as SMILES. Where only a bound is given, the exact number is not on record here.

Take `Cc1ccc2nc(N3CCCc4ccccc4C3)cc(NCCN)c2c1`: the selectivity ratio in data set [1] worked out at 129. Also, the CC50 – broadly, the concentration at which the toxic effect on the cells reaches its halfway point – at 120 h in data set [2] was determined as 9.4 µM.
Regarding `NCCCCNc1cc(N2CCc3ccccc3C2)nc2ccccc12`, in data set [2], the CC50 at 120 h worked out at 7.4 µM.
As for `NCCNc1cc(N2CCOc3ccccc3C2)nc2ccccc12`, the selectivity ratio in data set [1] was greater than 43. Besides, the CLint scaled turned out to be 20 mL/min/kg in data set [3], 14 mL/min/kg in [4] and 25 mL/min/kg in data set [5]. In data set [2], the CC50 at 120 h was greater than 10 µM.
`NCCNc1cc(N2CCCc3ccccc3C2)nc2ccccc12`: the selectivity ratio in data set [1] came out at 115. The Drug metabolism result in data set [6], in data set [10], in data set [15] and in data set [16] was “Metabolite_Detected” each time. The CLint scaled in data set [3] was determined as 23 mL/min/kg; in [4], 10 mL/min/kg; in data set [5], 19 mL/min/kg. In addition, the bioavailability (commonly dose-corrected exposure relative to a reference, in per cent) in [7] turned out to be 32%. The clearance (as a rule, a measure of how efficiently the substance is removed, as volume per time) in data set [8] fell in the range of 89 to 106 mL/min/kg. Further, the total exposure AUC(0-inf) (in general, total exposure, with the tail of the curve extrapolated) came to 324 ng·h/mL in data set [9] and 510 ng·h/mL in data set [13]. Besides, the Vd in data set [11] was in the range of 73 to 106 L/kg. Further, the CC50 at 120 h in data set [2] is 23 µM. Also, the solubility (commonly how much of the substance goes into solution per volume) in data set [12] was greater than 460 µg/mL. Further, the half-life (in general, how long it takes for the measured level to halve) in data set [14] was 720 min. Besides, the Papp in data set [17] turned out to be 0.99 ×10⁻⁶ cm/s.
Turning to `Cc1ccc2nc(N3CCS(=O)(=O)c4ccccc4C3)cc(NCCCCCN)c2c1`, the selectivity ratio in [1] was 778. Besides, the CC50 at 120 h in data set [2] was 21 µM.
On the same counts, the results for `NC(=O)NCCNc1cc(N2CCc3ccccc3C2)nc2ccccc12` are 5 and 80 µM.
With `NCC(O)CNc1cc(N2Cc3ccccc3C2)nc2ccccc12` (stereo unspecified), the CC50 at 120 h in data set [2] was 2.9 µM.
In the case of `COc1ccc2nc(N3CCCc4ccccc4C3)cc(NCCN)c2c1`, the selectivity ratio in [1] is 15. Moreover, the CC50 at 120 h in data set [2] amounted to 4.8 µM.
For the molecule `NCCCNc1cc(N2CCc3ccccc3C2)nc2ccccc12`, in data set [1], the selectivity ratio was 1. Further, the cytotoxic concentration (CC50) at 120 h in data set [2] stood at 8.4 µM.
In the same order, the values of `Cc1ccc2nc(N3CCS(=O)(=O)c4ccccc4C3)cc(NCCCN)c2c1` are 21000 and 21 µM.
For `Cc1ccc2nc(N3CCS(=O)(=O)c4ccccc4C3)cc(NCCN)c2c1`, the selectivity ratio in [1] is 16500. The CLint scaled in data set [3] was 8 mL/min/kg; in data set [4], 5 mL/min/kg; in data set [5], 1 mL/min/kg. Moreover, in data set [7], the bioavailability worked out at 0%. This molecule showed a clearance in data set [8] of 97 mL/min/kg. The area under the curve AUC(0-inf) in data set [9] worked out at 346 ng·h/mL. For the same molecule, the Vd in [11] amounted to 17 L/kg. For the same molecule, the CC50 at 120 h in data set [2] was found to be 66 µM. The solubility in data set [12] is greater than 466 µg/mL. Also, the fraction unbound – broadly, free concentration divided by total concentration – is 0.08 in data set [18] and 0.078 in [19]. For the same molecule, the half-life in data set [14] was 270 min. The Papp in data set [17] was determined as 0.12 ×10⁻⁶ cm/s.
In the case of `CS(=O)(=O)c1ccc2nc(N3CCCc4ccccc4C3)cc(NCCN)c2c1`, in data set [1], the selectivity ratio stood at 2. Further, the CC50 at 120 h in data set [2] was found to be 13 µM.
On the same counts, the results for `NCCNc1cc(N2CCCc3ccccc3C2)nc2ccc(Cl)cc12` are greater than 27 and greater than 3.2 µM.
`Cc1ccc2nc(N3CCC(F)(F)c4ccccc4C3)cc(NCCN)c2c1`: the selectivity ratio in [1] worked out at 106. Moreover, the cytotoxic concentration (CC50) at 120 h in [2] worked out at 6.6 µM.
On the same counts, the results for `OCC(O)CNc1cc(N2CCc3ccccc3C2)nc2ccccc12` (stereo unspecified) are 3 and 66 µM.
On the same counts, the results for `NCCNc1cc(N2CCCc3ccccc3C2)nc2ccc(F)cc12` are 5 and 8 µM.
As for `NCCNc1cc(N2CCc3ccccc3C2)nc2ccccc12`, the selectivity ratio in [1] is 7. In addition, in data set [2], the CC50 at 120 h was 15 µM.
With `Cc1ccc2nc(N3CCCc4cc(F)ccc4C3)cc(NCCN)c2c1`, in [1], the selectivity ratio was greater than 7. Besides, the CLint scaled in [3] came to 33 mL/min/kg; in data set [4], 8 mL/min/kg; in data set [5], 31 mL/min/kg. The CC50 at 120 h in data set [2] was greater than 3.2 µM.
In the case of `NCCNc1cc(N2CCS(=O)(=O)c3ccccc3C2)nc2ccccc12`, the selectivity ratio in data set [1] came to 8540. In addition, the CLint scaled in data set [3] was 3 mL/min/kg. The CC50 at 120 h in data set [2] is 94 µM.
As to `NCCNc1cc(N2CCCc3ccccc3C2)nc2cccc(Cl)c12`, the selectivity ratio in [1] turned out to be 3. In addition, in [2], the CC50 at 120 h was 23 µM.
On to `NCC(O)CNc1cc(N2CCc3ccccc3C2)nc2ccccc12` (stereo unspecified), for which the selectivity ratio in [1] was 95. The CC50 at 120 h in data set [2] stood at 21 µM.
`Cc1ccc2nc(N3CCCc4ccc(F)cc4C3)cc(NCCN)c2c1`: the selectivity ratio in data set [1] is greater than 32. For the same molecule, the values for the CLint scaled in data set [3], in data set [4] and in data set [5] were 160 mL/min/kg, 6 mL/min/kg and 24 mL/min/kg, respectively. For the same molecule, in data set [2], the CC50 at 120 h is greater than 3.2 µM.
`NCCNc1cc(N2CCCc3ccccc3C2)nc2cc(Cl)ccc12`: in [1], the selectivity ratio was 2. Besides, in [2], the CC50 at 120 h amounted to 7.5 µM.
On to `NCCNc1cc(N2CCCc3ccccc3C2)nc2c(Cl)cccc12`, for which, in [1], the selectivity ratio was 23. Besides, the CC50 at 120 h in data set [2] came to 25 µM.
Consider `NCC(O)CNc1cc(N2CCCc3ccccc3C2)nc2ccccc12` (stereo unspecified), for which the selectivity ratio in data set [1] came out at 95. In data set [2], the CC50 at 120 h came to 21 µM.
As to `CC(O)CNc1cc(N2CCc3ccccc3C2)nc2ccccc12` (stereo unspecified), the CC50 at 120 h in data set [2] came out at 89 µM.
`Cc1ccc2nc(N3CCS(=O)(=O)c4ccccc4C3)cc(NCCCCN)c2c1`: the selectivity ratio in [1] was 13100. In data set [2], the CC50 at 120 h was found to be 92 µM.
For `NCCNc1cc(N2CCCc3ccccc3C2)nc2ccc(C(F)(F)F)cc12`, in data set [1], the selectivity ratio came out at 6. The CC50 at 120 h in data set [2] worked out at 6.7 µM.
As to `N=C(N)NCCNc1cc(N2CCc3ccccc3C2)nc2ccccc12`, the selectivity ratio in [1] was 43. Moreover, the half-maximal cytotoxic concentration (CC50) at 120 h in [2] was greater than 100 µM.
With `Cc1ccc2nc(N3CC(=O)Nc4ccccc4C3)cc(NCCN)c2c1`, in [1], the selectivity ratio was determined as 177. Further, the CLint scaled in data set [3] was 21 mL/min/kg; in [5], 11 mL/min/kg. Further, the CC50 at 120 h in [2] was 55 µM.
With `Cc1ccc2nc(N3CCNc4ccccc4C3)cc(NCCN)c2c1`, the selectivity ratio in [1] is 52. Moreover, the CLint scaled was determined as 43 mL/min/kg in data set [3], 5 mL/min/kg in data set [4] and 19 mL/min/kg in data set [5]. The CC50 at 120 h in [2] amounted to 12 µM.
